Measurements: article PMC7667002 (Drug Design, Development and Therapy, 2020)

Assays:
[1] = In vivo pharmacokinetic study of VEN and ODV in rats with or without vonoprazan; parameters: species or system Sprague-Dawley rats; details: rat; for AUC(0-t) / AUC(0-inf) / CL/F / Cmax / MRT last / MRT inf / Tmax / Vd/F / half-life: male, Sprague-Dawley, plasma, po, 20 mg/kg, rat plasma, VEN 20 mg/kg oral; for CL/F: CLz/F; for MRT last: MRT(0-t); for MRT inf: MRT(0-∞); for Vd/F: Vz/F; for half-life: t1/2z
[2] = Stability of VEN and ODV in rat plasma under different storage conditions; type: in vitro ADME; details: for Stability, Accuracy RE (%): n = 6
Enzyme kinetics = type: in vitro ADME; details: rat, rat liver microsomes, pH 7.4
In short: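 Rat liver microsomes (1 mg/mL) were incubated in 100 mM potassium phosphate pH 7.4 with 10 mM NADPH and venlafaxine. After 5 min pre-incubation at 37°C, NADPH started a 30 min reaction, stopped with ice-cold acetonitrile containing diazepam internal standard. ODV formation was quantified by UPLC-MS/MS. Km came from nonlinear regression of velocity versus substrate concentration on duplicate or triplicate determinations.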

rat liver microsomes = assay: Effect of vonoprazan on the metabolism of VEN; type: in vitro ADME; details: RLMs
In short: (§1)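 Male Sprague–Dawley rat liver microsomes were prepared by differential centrifugation (9000 × g, then 105,000 × g). After 5 min pre-incubation at 37°C, NADPH started a 30 min reaction, stopped with ice-cold acetonitrile. ODV was measured by UPLC-MS/MS against a diazepam internal standard, in triplicate, and analysed by Lineweaver–Burk plots with slope and intercept replots.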

[3] = test system: venlafaxine O-demethylation (ODV formation) in rat liver microsomes; no CYP named; assay: Effect of vonoprazan on the metabolism of VEN; type: in vitro ADME; details: rat, rat liver microsomes, pH 7.4, probe venlafaxine (VEN), 2-16 μM
In short: as §1

[4] = + vonoprazan 5 mg/kg oral, 7 days
[5] = + vonoprazan 20 mg/kg oral, 7 days
[6] = VEN 20 mg/kg oral + vonoprazan 5 mg/kg
[7] = VEN 20 mg/kg oral + vonoprazan 20 mg/kg
[8] = 4°C, 24h, high QC (VEN 300, ODV 60 ng·mL^−1)
[9] = 4°C, 24h, low QC (VEN 3, ODV 0.6 ng·mL^−1)
[10] = Room Temperature, 6h, high QC (VEN 300, ODV 60 ng·mL^−1)
[11] = Room Temperature, 6h, low QC (VEN 3, ODV 0.6 ng·mL^−1)
[12] = −80°C, 7 Days, high QC (VEN 300, ODV 60 ng·mL^−1)
[13] = −80°C, 7 Days, low QC (VEN 3, ODV 0.6 ng·mL^−1)

**Q.** With `CN(C)CC(c1ccc(O)cc1)C1(O)CCCCC1` (stereo not shown) [ODV, O-desmethylvenlafaxine] as the molecule, how does the AUC(0-t) [1, 4] read?
**A.** 221 ± 31.5 ng·h/mL

**Q.** What about the AUC(0-t) [1, 5] of the same molecule?
**A.** 469 ± 68.6 ng·h/mL

**Q.** What about the AUC(0-t) ([1]; without vonoprazan (control)) of the same molecule?
**A.** 155 ± 36.6 ng·h/mL

**Q.** And the AUC(0-inf) [1, 4]?
**A.** 225 ± 31.7 ng·h/mL

**Q.** What about the AUC(0-inf) [1, 5] of the same molecule?
**A.** 492 ± 79.8 ng·h/mL

**Q.** And the AUC(0-inf) ([1]; without vonoprazan (control))?
**A.** 161 ± 43.5 ng·h/mL

**Q.** What about the CL/F [1, 4] of the same molecule?
**A.** 1510 mL/min/kg

**Q.** What about the CL/F [1, 5] of the same molecule?
**A.** 696 mL/min/kg

**Q.** What about the CL/F ([1]; without vonoprazan (control)) of the same molecule?
**A.** 2200 mL/min/kg

**Q.** What about the Cmax [1, 4] of the same molecule?
**A.** 69.7 ± 30.1 ng/mL

**Q.** And the Cmax [1, 5]?
**A.** 109 ± 13.4 ng/mL

**Q.** And the Cmax ([1]; without vonoprazan (control))?
**A.** 58.1 ± 14.1 ng/mL

**Q.** What about the MRT last [1, 4] of the same molecule?
**A.** 3.08 ± 0.48 h

**Q.** And the MRT last [1, 5]?
**A.** 3.92 ± 0.38 h

**Q.** What about the MRT last ([1]; without vonoprazan (control)) of the same molecule?
**A.** 2.82 ± 0.55 h

**Q.** And the MRT inf [1, 4]?
**A.** 3.28 ± 0.49 h

**Q.** What about the MRT inf [1, 5] of the same molecule?
**A.** 4.44 ± 0.52 h

**Q.** And the MRT inf ([1]; without vonoprazan (control))?
**A.** 3.2 ± 1.16 h

**Q.** And the Tmax [1, 4]?
**A.** 0.95 ± 0.37 h

**Q.** What about the Tmax [1, 5] of the same molecule?
**A.** 2.6 ± 0.55 h

**Q.** What about the Tmax ([1]; without vonoprazan (control)) of the same molecule?
**A.** 0.75 ± 0.18 h

**Q.** What about the Vd/F [1, 4] of the same molecule?
**A.** 260 ± 41.5 L/kg

**Q.** And the Vd/F [1, 5]?
**A.** 142 ± 30.4 L/kg

**Q.** And the Vd/F ([1]; without vonoprazan (control))?
**A.** 374 ± 170 L/kg

**Q.** What about the half-life [1, 4] of the same molecule?
**A.** 2.01 ± 0.36 h

**Q.** And the half-life [1, 5]?
**A.** 2.43 ± 0.75 h

**Q.** What about the half-life ([1]; without vonoprazan (control)) of the same molecule?
**A.** 2.05 ± 1.05 h

**Q.** And the “Increase of the metabolite (M. R.) compared with control group” value [1, 6]?
**A.** 0.87 fold

**Q.** What about the “Decrease of CLz/F compared with control group” value [1, 7] of the same molecule?
**A.** 68.33%

**Q.** And the “Decrease of Vz/F compared with control group” value [1, 7]?
**A.** 62.08%

**Q.** What about the “Elevation of Cmax compared with control group” value [1, 7] of the same molecule?
**A.** 0.88 fold

**Q.** What about the “Elevation of Tmax compared with control group” value [1, 7] of the same molecule?
**A.** 2.46 fold

**Q.** What about the “Increase of AUC(0-∞) compared with control group” value [1, 7] of the same molecule?
**A.** 2.05 fold

**Q.** And the “Increase of MRT(0-∞) compared with control group” value [1, 7]?
**A.** 0.39 fold

**Q.** What about the “Increase of the metabolite (M. R.) compared with control group” value [1, 7] of the same molecule?
**A.** 1.34 fold

**Q.** What about the “Stability, Accuracy RE (%)” value [2, 8] of the same molecule?
**A.** 108.96%

**Q.** What about the “Stability, Accuracy RE (%)” value [2, 9] of the same molecule?
**A.** 112.11%

**Q.** And the “Stability, Accuracy RE (%)” value [2, 10]?
**A.** 109.57%

**Q.** What about the “Stability, Accuracy RE (%)” value [2, 11] of the same molecule?
**A.** 107.58%

**Q.** And the “Stability, Accuracy RE (%)” value [2, 12]?
**A.** 106.85%

**Q.** And the “Stability, Accuracy RE (%)” value [2, 13]?
**A.** 105.72%

**Q.** Which Km at 30 min (Enzyme kinetics) does the source give for `COc1ccc(C(CN(C)C)C2(O)CCCCC2)cc1` (stereo not shown) [VEN, Venlafaxine] here?
**A.** 8.28 µM

**Q.** What about the AUC(0-t) [1, 4] of the same molecule?
**A.** 689 ± 161 ng·h/mL

**Q.** And the AUC(0-t) [1, 5]?
**A.** 1910 ng·h/mL

**Q.** What about the AUC(0-t) ([1]; without vonoprazan (control)) of the same molecule?
**A.** 260 ± 102 ng·h/mL

**Q.** What about the AUC(0-inf) [1, 4] of the same molecule?
**A.** 694 ± 163 ng·h/mL

**Q.** And the AUC(0-inf) [1, 5]?
**A.** 1920 ng·h/mL

**Q.** And the AUC(0-inf) ([1]; without vonoprazan (control))?
**A.** 261 ± 101 ng·h/mL

**Q.** What about the CL/F [1, 4] of the same molecule?
**A.** 500 mL/min/kg

**Q.** What about the CL/F [1, 5] of the same molecule?
**A.** 192 mL/min/kg

**Q.** And the CL/F ([1]; without vonoprazan (control))?
**A.** 1460 mL/min/kg

**Q.** And the Cmax [1, 4]?
**A.** 261 ± 110 ng/mL

**Q.** And the Cmax [1, 5]?
**A.** 525 ± 115 ng/mL

**Q.** And the Cmax ([1]; without vonoprazan (control))?
**A.** 127 ± 41.5 ng/mL

**Q.** What about the MRT last [1, 4] of the same molecule?
**A.** 2.44 ± 0.3 h

**Q.** And the MRT last [1, 5]?
**A.** 3.28 ± 0.52 h

**Q.** And the MRT last ([1]; without vonoprazan (control))?
**A.** 2.09 ± 0.18 h

**Q.** What about the MRT inf [1, 4] of the same molecule?
**A.** 2.52 ± 0.43 h

**Q.** And the MRT inf [1, 5]?
**A.** 3.36 ± 0.56 h

**Q.** And the MRT inf ([1]; without vonoprazan (control))?
**A.** 2.12 ± 0.17 h

**Q.** What about the Tmax [1, 4] of the same molecule?
**A.** 0.95 ± 0.37 h

**Q.** And the Tmax [1, 5]?
**A.** 2.6 ± 0.55 h

**Q.** What about the Tmax ([1]; without vonoprazan (control)) of the same molecule?
**A.** 0.7 ± 0.21 h

**Q.** What about the Vd/F [1, 4] of the same molecule?
**A.** 62.1 ± 15.4 L/kg

**Q.** And the Vd/F [1, 5]?
**A.** 19.9 ± 7.19 L/kg

**Q.** And the Vd/F ([1]; without vonoprazan (control))?
**A.** 187 ± 130 L/kg

**Q.** What about the half-life [1, 4] of the same molecule?
**A.** 1.48 ± 0.46 h

**Q.** And the half-life [1, 5]?
**A.** 1.28 ± 0.53 h

**Q.** And the half-life ([1]; without vonoprazan (control))?
**A.** 1.39 ± 0.32 h

**Q.** What about the “Decrease of Clz/F compared with control group” value [1, 6] of the same molecule?
**A.** 65.73%

**Q.** And the “Increase of Cmax compared with control group” value [1, 6]?
**A.** 1.05 fold

**Q.** And the “Decrease of CLz/F compared with control group” value [1, 7]?
**A.** 86.87%

**Q.** What about the “Decrease of Vz/F compared with control group” value [1, 7] of the same molecule?
**A.** 89.35%

**Q.** And the “Elevation of Cmax compared with control group” value [1, 7]?
**A.** 3.12 fold

**Q.** What about the “Elevation of Tmax compared with control group” value [1, 7] of the same molecule?
**A.** 2.71 fold

**Q.** And the “Increase of AUC(0-∞) compared with control group” value [1, 7]?
**A.** 6.37 fold

**Q.** And the “Increase of MRT(0-∞) compared with control group” value [1, 7]?
**A.** 0.58 fold

**Q.** And the “Stability, accuracy range over three QC levels and three storage conditions” value ([2]; 4°C 24 hours, room temperature 4 hours, −80°C 7 days)?
**A.** 99.68–111.18%

**Q.** What about the “Stability, Accuracy RE (%)” value [2, 8] of the same molecule?
**A.** 106.95%

**Q.** What about the “Stability, Accuracy RE (%)” value [2, 9] of the same molecule?
**A.** 108.99%

**Q.** And the “Stability, Accuracy RE (%)” value [2, 10]?
**A.** 102.08%

**Q.** And the “Stability, Accuracy RE (%)” value [2, 11]?
**A.** 102.90%

**Q.** And the “Stability, Accuracy RE (%)” value [2, 12]?
**A.** 105.33%

**Q.** And the “Stability, Accuracy RE (%)” value [2, 13]?
**A.** 99.68%

**Q.** Which results are given for `CNCc1cc(-c2ccccc2F)n(S(=O)(=O)c2cccnc2)c1` [Vonoprazan]?
**A.** Inhibition mechanism on VEN metabolism (rat liver microsomes; competitive plus non-competitive): mixed inhibition; Ki’ (inhibition of VEN metabolism) (rat liver microsomes; mixed inhibition, Lineweaver-Burk): 11.29 µM; Ki (rat liver microsomes; read-out: Ki (inhibition of VEN metabolism), mixed inhibition, Lineweaver-Burk): 23.1 µM; IC50 at 30 min [3]: 5.54 µM
